Measured values published in PMC9826439 (Chemistry (Weinheim an Der Bergstrasse, Germany), 2022).

Tests used:
rhodesain = rhodesain (Trypanosoma brucei rhodesiense, UniProt Q95PM0); conditions: E-64 15 µM preincubated 37 °C 15 min, then ABP 7 15 µM
human cathepsin L = human cathepsin L (Homo sapiens, UniProt P07711); test: Cathepsin L inhibition assay; assay type: biochemical; conditions: ratio of k inac/K i values
Method in brief: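 Commercial human cathepsin; inactivation progress curves recorded for 60 min at five test-compound concentrations, in duplicate. pNA substrates were read at 405 nm (cuvette) and AMC substrates at λex 360/λem 460 nm. kobs came from a non-linear progress-curve fit, and kinac/Ki from a kobs vs [I] fit corrected by [S]/Km. Remaining activity was taken at 5 μM. SR is the ratio of rhodesain to cathepsin kinac/Ki.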

[1] = biological target: rhodesain-like proteases (TbCatLs) in T. b. brucei cell lysate (Trypanosoma brucei brucei, UniProt P14658); test: Competition profiling assay with ABP 7, T. b. brucei cell lysate; assay type: biochemical; conditions: T. b. brucei cell lysate 80 μg protein; inhibitor 0.016–10 μM, then ABP 7 5 μM
Chain of rhodesain-like proteases (TbCatLs) in T. b. brucei cell lysate (P14658 126-450): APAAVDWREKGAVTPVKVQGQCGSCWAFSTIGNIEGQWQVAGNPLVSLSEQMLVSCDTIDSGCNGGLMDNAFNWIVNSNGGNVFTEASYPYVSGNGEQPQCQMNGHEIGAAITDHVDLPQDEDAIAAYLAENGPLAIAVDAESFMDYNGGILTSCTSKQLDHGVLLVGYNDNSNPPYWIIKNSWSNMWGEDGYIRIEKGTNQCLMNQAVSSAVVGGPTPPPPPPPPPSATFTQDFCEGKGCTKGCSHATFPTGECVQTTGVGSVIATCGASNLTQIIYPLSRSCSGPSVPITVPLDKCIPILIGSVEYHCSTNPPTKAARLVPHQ

Chain of rhodesain (Q95PM0 126-340 limits assumed): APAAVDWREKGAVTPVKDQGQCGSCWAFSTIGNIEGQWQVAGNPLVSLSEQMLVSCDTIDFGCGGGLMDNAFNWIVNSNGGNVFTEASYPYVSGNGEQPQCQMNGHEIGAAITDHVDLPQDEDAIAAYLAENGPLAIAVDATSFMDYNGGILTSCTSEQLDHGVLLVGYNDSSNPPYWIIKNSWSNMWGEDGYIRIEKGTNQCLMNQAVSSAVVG
Chain of human cathepsin L (P07711 114-333): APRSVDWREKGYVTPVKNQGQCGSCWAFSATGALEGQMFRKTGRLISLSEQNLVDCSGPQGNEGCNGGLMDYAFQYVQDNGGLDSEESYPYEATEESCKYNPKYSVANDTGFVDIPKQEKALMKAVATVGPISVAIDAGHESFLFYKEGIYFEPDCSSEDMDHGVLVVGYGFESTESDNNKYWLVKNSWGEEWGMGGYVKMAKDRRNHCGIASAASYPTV

## CC(C)C[C@H](NC(=O)[C@H]1O[C@@H]1C(=O)O)C(=O)NCCCCN=C(N)N [E‐64]
rhodesain
  generation of the fluorescent rhodesain-7 adduct: completely abolished

## Cc1ccc(C[C@H](NC(=O)OC(C)(C)C)C(=O)NC/C=C/S(=O)(=O)c2ccccc2)cc1 [Compound 2, (S,E)‐tert‐Butyl 1‐oxo‐1‐(3‐(phenylsulfonyl)allylamino)‐3‐p‐tolylpropan‐2‐ylcarbamate]
Human cathepsin L
  selectivity ratio (SR rhodesain/cathepsin L): 23.8
[1]
  concentration at which significantly lowered ABP 7 labeling signal was observed: 80 nM
